Test results as given in ChEMBL document CHEMBL1165943, “Design and synthesis of new anticancer pyrimidines with multiple-kinase inhibitory effect” (Bioorg Med Chem, 2010).
pIC50: −log10 of the molar value.

How the values were obtained:
[1] = test system: UACC-257; assay: Growth inhibition of human UACC257 cells after 48 hrs by sulforhodamine B assay; assay type: functional, cell-based; settings: UACC-257, 48 h; for CC50: read-out: LC50 (the source's name)
In short: (§1)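 Cells grown in RPMI 1640 with 5% FBS and 2 mM L-glutamine, seeded at 5,000–40,000 cells/well according to doubling time. After 24 h, time-zero plates are TCA-fixed. Five concentrations (10-fold or ½log dilutions, DMSO stocks) are applied for 48 h at 37 °C, 5% CO₂. Cells are TCA-fixed, SRB-stained and read at 515 nm. IC₅₀ is taken from [(Ti−Tz)/(C−Tz)]×100 = 50.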

[2] = test system: BT-549; assay: Cytotoxicity against human BT549 cells assessed as cell growth at 10 uM; assay type: functional; settings: Homo sapiens, BT-549; read-out: Activity
In short: (§2)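 Single-concentration screen at 10 μM across the 60-cell-line panel (nine tissue types); growth percentage recorded per cell line, with inhibition taken as 100 minus growth percentage.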

[3] = test system: SNB-19; assay: Cytotoxicity against human SNB19 cells assessed as cell growth at 10 uM; assay type: functional; settings: read-out: Activity
In short: (§3)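 Single-dose screen at 10 μM across the 60-cell-line panel. Cells grown in RPMI 1640 with 5% FBS and 2 mM L-glutamine, seeded at 5,000–40,000 cells/well according to doubling time, and treated 24 h later. Exposure lasted 48 h at 37 °C, 5% CO₂. Adherent cells were fixed with cold TCA, suspension cells were fixed settled, and both were stained with SRB and read at 515 nm. Growth % was recorded, with inhibition % = 100 − growth %.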

[4] = test system: CCRF-CEM; assay: Cytotoxicity against human CCRF-CEM cells assessed as cell growth at 10 uM; assay type: functional; settings: Homo sapiens, CCRF-CEM; read-out: Activity; in short: as §2
[5] = test system: A549; assay: Cytotoxicity against human A549 cells assessed as cell growth at 10 uM; assay type: functional; settings: Homo sapiens, A549; read-out: Activity; in short: as §2
[6] = test system: SF-539; assay: Cytotoxicity against human SF539 cells assessed as cell growth at 10 uM after 48 hrs by sulforhodamine B assay; assay type: functional; settings: SF-539, 48 h, read-out: Activity
[7] = test system: NCI-H23; assay: Cytotoxicity against human NCI-H23 cells assessed as cell growth at 10 uM; assay type: functional; settings: Homo sapiens, NCI-H23; read-out: Activity; in short: as §3
[8] = test system: 786-0; assay: Cytotoxicity against human 786-0 cells assessed as cell growth at 10 uM; assay type: functional; settings: Homo sapiens, 786-0; read-out: Activity; in short: as §2
[9] = test system: 786-0; assay: Cytotoxicity against human 786-0 cells assessed as cell growth at 0.001 uM after 48 hrs by sulforhodamine B assay; assay type: functional; settings: 786-0, 48 h, read-out: Activity
In short: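 Cells grown in RPMI 1640 with 5% FBS and 2 mM L-glutamine, seeded at 5,000–40,000 cells/well by doubling time. Time-zero plates TCA-fixed after 24 h. Five concentrations (10-fold or half-log dilutions from DMSO stock) added; 48 h at 37 °C, 5% CO2. Cold TCA fixation (final 10%, 60 min, 4 °C), 0.4% SRB stain, dye solubilized in 10 mM trizma base, A515.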

[10] = test system: MCF7; assay: Cytotoxicity against human MCF7 cells assessed as cell growth at 10 uM; assay type: functional; settings: Homo sapiens, MCF7; read-out: Activity; in short: as §3
[11] = test system: MDA-MB-231; assay: Cytotoxicity against human MDA-MB-231 cells assessed as cell growth at 10 uM; assay type: functional; settings: Homo sapiens, MDA-MB-231; read-out: Activity; in short: as §3
[12] = test system: SN12C; assay: Cytotoxicity against human SN12C cells assessed as cell growth at 10 uM; assay type: functional; settings: Homo sapiens, SN12C; read-out: Activity; in short: as §3
[13] = test system: LOX IMVI; assay: Cytotoxicity against human LOXIMVI cells assessed as cell growth at 10 uM; assay type: functional; settings: Homo sapiens, LOX IMVI; read-out: Activity; in short: as §3
[14] = test system: RXF 393; assay: Cytotoxicity against human RXF393 cells assessed as cell growth at 10 uM; assay type: functional; settings: Homo sapiens, RXF 393; read-out: Activity; in short: as §3
[15] = test system: U-251; assay: Cytotoxicity against human U251 cells assessed as cell growth at 0.001 uM after 48 hrs by sulforhodamine B assay; assay type: functional; settings: U-251, 48 h, read-out: Activity
[16] = test system: OVCAR-5; assay: Cytotoxicity against human OVCAR5 cells assessed as cell growth at 10 uM; assay type: functional; settings: Homo sapiens, OVCAR-5; read-out: Activity; in short: as §3
[17] = Cytotoxicity against human Hs 578T cells assessed as cell growth at 10 uM; assay type: functional; settings: read-out: Activity; in short: as §2
[18] = Growth inhibition of human NCI60 cells at 10 uM after 48 hrs by sulforhodamine B assay relative to control; assay type: functional; settings: Homo sapiens, NCI60, 48 h; read-out: GI
In short: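 Single 10 µM dose across the 60-line panel for 48 h, with the same culture, TCA fixation and SRB 515 nm read-out. Inhibition % = 100 − growth %, given as the mean over the 60 cell lines.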

[19] = test system: HOP-62; assay: Growth inhibition of human HOP62 cells after 48 hrs by sulforhodamine B assay; assay type: functional, cell-based; settings: HOP-62, 48 h; for CC50: read-out: LC50 (the source's name); in short: as §1
[20] = test system: UACC-62; assay: Growth inhibition of human UACC62 cells after 48 hrs by sulforhodamine B assay; assay type: functional, cell-based; settings: UACC-62, 48 h; in short: as §1
[21] = test system: A498; assay: Cytotoxicity against human A498 cells assessed as cell growth at 10 uM; assay type: functional; settings: Homo sapiens, A498; read-out: Activity; in short: as §2
[22] = test system: COLO 205; assay: Cytotoxicity against human COLO205 cells assessed as cell growth at 10 uM; assay type: functional; settings: Homo sapiens, COLO 205; read-out: Activity; in short: as §2
[23] = test system: MDA-MB-435; assay: Cytotoxicity against human MDA-MB-435 cells assessed as cell growth at 10 uM; assay type: functional; settings: read-out: Activity; in short: as §3
[24] = test system: EKVX; assay: Cytotoxicity against human EKVX cells assessed as cell growth at 10 uM after 48 hrs by sulforhodamine B assay; assay type: functional; settings: read-out: Activity
[25] = test system: UACC-257; assay: Cytotoxicity against human UACC257 cells assessed as cell growth at 10 uM; assay type: functional; settings: Homo sapiens, UACC-257; read-out: Activity; in short: as §3
[26] = Cytotoxicity against human […] cells assessed as cell growth at 10 uM; assay type: functional; settings: Homo sapiens, RPMI8266; read-out: Activity; in short: as §3
[27] = test system: PC-3; assay: Cytotoxicity against human PC3 cells assessed as cell growth at 10 uM; assay type: functional; settings: Homo sapiens, PC-3; read-out: Activity; in short: as §3
[28] = test system: NCI-H226; assay: Cytotoxicity against human NCI-H226 cells assessed as cell growth at 10 uM; assay type: functional; settings: Homo sapiens, NCI-H226; read-out: Activity; in short: as §3
[29] = test system: UACC-62; assay: Cytotoxicity against human UACC62 cells assessed as cell growth at 10 uM; assay type: functional; settings: Homo sapiens, UACC-62; read-out: Activity; in short: as §3
[30] = test system: HOP-92; assay: Cytotoxicity against human HOP92 cells assessed as cell growth at 10 uM; assay type: functional; settings: Homo sapiens, HOP-92; read-out: Activity; in short: as §2

## CC(=O)c1ccccc1-c1ccc(-c2ccnc(NC(=O)Nc3cc(N4CCOCC4)cc(C(F)(F)F)c3)n2)cn1
[1]
  GI50: 15.9 µM
  pIC50: < 4.00
  TGI: > 100 µM
  CC50: > 100 µM
[2]
  growth at 10 µM: 51.7%
[3]
  growth at 10 µM: 71.7%
[4]
  growth at 10 µM: 80.7%
[5]
  growth at 10 µM: 68%
[6]
  growth at 10 µM: 56%
[7]
  growth at 10 µM: 58.5%
[8]
  growth at 10 µM: 47.3%
[9]
  growth at 0.001 µM: 103%
[10]
  growth at 10 µM: 75%
[11]
  growth at 10 µM: 30.1%
[12]
  growth at 10 µM: 52.3%
[13]
  growth at 10 µM: 44.7%
[14]
  growth at 10 µM: -19.6%
[15]
  growth at 0.001 µM: 93%
[16]
  growth at 10 µM: 102%
[17]
  growth at 10 µM: 60.8%
[18]
  inhibition of growth at 10 µM: 38.4%
[19]
  GI50: > 100 µM
  pIC50: 5.37
  TGI: > 100 µM
  CC50: > 100 µM
[20]
  GI50: > 100 µM
  pIC50: < 4.00
  LC50 (concentration causing 50% net cell kill): > 100 µM
  TGI: > 100 µM
[21]
  growth at 10 µM: 107%
[22]
  growth at 10 µM: 85.7%
[23]
  growth at 10 µM: 82.8%
[24]
  growth at 10 µM: 74%
[25]
  growth at 10 µM: 65.1%
[26]
  growth at 10 µM: 79.7%
[27]
  growth at 10 µM: 71.3%
[28]
  growth at 10 µM: 39.4%
[29]
  growth at 10 µM: 76%

## CC(=O)Nc1cccc(-c2ccc(-c3ccnc(NC(=O)Nc4cc(C(F)(F)F)cc(C(F)(F)F)c4)n3)cn2)c1.Cl
[1]
  GI50: 1.69 µM
  pIC50: 5.77
  TGI: 4.32 µM
  CC50: 13.2 µM
[2]
  growth at 10 µM: 47.3%
[3]
  growth at 10 µM: 50.5%
[4]
  growth at 10 µM: 43.3%
[6]
  growth at 10 µM: -98%
[7]
  growth at 10 µM: -6.37%
[8]
  growth at 10 µM: 69.8%
[30]
  growth at 10 µM: 72.4%
[9]
  growth at 0.001 µM: 96%
[10]
  growth at 10 µM: 7.95%
[11]
  growth at 10 µM: 65.5%
[12]
  growth at 10 µM: 68%
[13]
  growth at 10 µM: 49.4%
[14]
  growth at 10 µM: 121%
[15]
  growth at 0.001 µM: 98%
[16]
  growth at 10 µM: 93.5%
[17]
  growth at 10 µM: 120%
[18]
  inhibition of growth at 10 µM: 50.9%
[19]
  GI50: 4.88 µM
  pIC50: 5.31
  TGI: 26.8 µM
  CC50: > 100 µM
[20]
  GI50: 2.86 µM
  pIC50: 5.54
  LC50 (concentration causing 50% net cell kill): 35.7 µM
  TGI: 12.7 µM
[21]
  growth at 10 µM: 59%
[22]
  growth at 10 µM: 53.5%
[23]
  growth at 10 µM: 73.9%
[24]
  growth at 10 µM: -7%
[25]
  growth at 10 µM: 50.5%
[26]
  growth at 10 µM: 38.1%
[27]
  growth at 10 µM: 56.2%
[28]
  growth at 10 µM: 59.8%
[29]
  growth at 10 µM: 46.6%
